From ChEMBL document CHEMBL5724801, “EUbOPEN Chemogenomics Library - Multiplex” (2024)
Several values for one entry are separate records, joined by “and”; a condition that tells them apart may be missing. Equal entries are not always repeated.

Tested on: U2OS
Test: Multiplex assay against U2OS
Type: toxicity, cell-based
Details: human
Outline: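 Compound was added to live cells that had been stained at seeding with Hoechst33342, BioTracker Green Microtubule Cytoskeleton Dye, MitoTracker Red and Annexin V Alexa Fluor 680, and imaging followed on a CQ1 microscope at 37°C and 5% CO2. CellPathfinder machine-learning gating divided cells into Hoechst high-intensity objects or normal cells, normal cells into healthy, pyknosed or fragmented nuclei, and pyknosed cells into mitotic or apoptotic. Tubulin, mitochondrial-mass and membrane-permeability phenotypes are per cents of healthy-nucleus cells.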

[1] = 12 h, 1 µM, compound concentration 1 uM
[2] = 12 h, 10 µM, compound concentration 10 uM
[3] = 24 h, 1 µM, compound concentration 1 uM
[4] = 24 h, 10 µM, compound concentration 10 uM
[5] = 48 h, 1 µM, compound concentration 1 uM
[6] = 48 h, 10 µM, compound concentration 10 uM

CNc1nc(NCc2ncccn2)c2c(-c3ccc4ncccc4c3)c[nH]c2n1
Population Apoptotic (%) [1]: 34.88% and 46.15% | Population Fragmented Nuclei (%) [1]: 1.68% and 0.68% | Population Healthy Nuclei (%) [1]: 88.01% and 90.48% | Population Hoechst High Intensity Objects (%) [1]: 0% | Population Membrane Permeable-Phenotype (%) [1]: 1.36% and 3.01% | Population Mitochondria Different-Phenotype (%) [1]: 0% and 4.51% | Population Mitotic Cells (%) [1]: 65.12% and 53.85% | Population Normal (%) [1]: 100% | Population Pyknosed Nuclei (%) [1]: 10.31% and 8.84% | Population Tubulin-Different-Phenotype (%) [1]: 0.82% and 0.75% | Total Cell Count [1]: 417 and 147 | Population Apoptotic (%) [2]: 30.95% and 40% | Population Fragmented Nuclei (%) [2]: 0.88% and 3.14% | Population Healthy Nuclei (%) [2]: 86.76% and 84.28% | Population Hoechst High Intensity Objects (%) [2]: 0% | Population Membrane Permeable-Phenotype (%) [2]: 6.44% and 8.21% | Population Mitotic Cells (%) [2]: 69.05% and 60% | Population Normal (%) [2]: 100% | Population Pyknosed Nuclei (%) [2]: 12.35% and 12.58% | Population Tubulin-Different-Phenotype (%) [2]: 6.78% and 4.48% | Total Cell Count [2]: 340 and 159 | Population Apoptotic (%) [3]: 48.89% and 42.86% | Population Fragmented Nuclei (%) [3]: 2.09% and 2.01% | Population Healthy Nuclei (%) [3]: 90.09% and 83.92% | Population Hoechst High Intensity Objects (%) [3]: 0% | Population Membrane Permeable-Phenotype (%) [3]: 0.58% and 1.2% | Population Mitochondria Different-Phenotype (%) [3]: 0.19% and 6.59% | Population Mitotic Cells (%) [3]: 51.11% and 57.14% | Population Normal (%) [3]: 100% | Population Pyknosed Nuclei (%) [3]: 7.83% and 14.07% | Population Tubulin-Different-Phenotype (%) [3]: 0.58% and 0.6% | Total Cell Count [3]: 575 and 199 | Population Apoptotic (%) [4]: 29.41% and 43.75% | Population Fragmented Nuclei (%) [4]: 2.37% and 4.04% | Population Healthy Nuclei (%) [4]: 89.57% and 87.88% | Population Hoechst High Intensity Objects (%) [4]: 0% | Population Membrane Permeable-Phenotype (%) [4]: 1.59% and 2.3% | Population Mitotic Cells (%) [4]: 70.59% and 56.25% | Population Normal (%) [4]: 100% | Population Pyknosed Nuclei (%) [4]: 8.06% and 8.08% | Population Tubulin-Different-Phenotype (%) [4]: 2.12% and 1.15% | Total Cell Count [4]: 422 and 198 | Population Apoptotic (%) [5]: 45% and 54.29% | Population Fragmented Nuclei (%) [5]: 3.04% and 1.19% | Population Healthy Nuclei (%) [5]: 87.45% and 88.36% | Population Hoechst High Intensity Objects (%) [5]: 0% | Population Membrane Permeable-Phenotype (%) [5]: 1.2% and 1.35% | Population Mitochondria Different-Phenotype (%) [5]: 0.11% and 4.39% | Population Mitotic Cells (%) [5]: 55% and 45.71% | Population Normal (%) [5]: 100% | Population Pyknosed Nuclei (%) [5]: 9.51% and 10.45% | Population Tubulin-Different-Phenotype (%) [5]: 1.41% and 0.68% | Population Apoptotic (%) [6]: 55.56% and 56% | Population Fragmented Nuclei (%) [6]: 1.27% and 3.63% | Population Healthy Nuclei (%) [6]: 89.84% and 88.12% | Population Hoechst High Intensity Objects (%) [6]: 0% | Population Membrane Permeable-Phenotype (%) [6]: 0.94% and 1.87% | Population Mitochondria Different-Phenotype (%) [6]: 0.78% and 7.87% | Population Mitotic Cells (%) [6]: 44.44% and 44% | Population Normal (%) [6]: 100% | Population Pyknosed Nuclei (%) [6]: 8.89% and 8.25% | Population Tubulin-Different-Phenotype (%) [6]: 1.88% and 1.5% | Total Cell Count [6]: 709 and 303
